Sampled rows, rich in hits. Any-hit rate of the full collection: about 4.1%.
DTT redox prof: compounds producing H2O2 with reducing agent – biochemical, NIH compound library profiling, artefact control for MLSCN library redox annotation, primary screen | DTT-dependent redox cycling H2O2, phenol red/HRP absorbance; 100% = 100 µM peroxide control, 0% = buffer | activation, % at 10 µM | hit rate 0.03% among 200,000;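 active = activation of at least 50% relative to the plate's high and low controls in the primary single-dose screen; inactive = activation below 50%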;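 note: compound incubated with DTT at 0.8 mM final as the reducing agent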
Autophagy mod: autophagy modulators in MEF cells, primary screen, imaging, high-content, MEF GFP-LC3; hit rate 0.98% among 190,000; MEF GFP-LC3 puncta imaging; test concentration mostly 10 µM; AID 463193, 2010; calls only at 10 µM (by protocol);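 active = percentage of spot-positive cells more than 3 SD above its plate mean, without a fluorescence outlier flag or 80% toxicity; inconclusive = no clear call, values can overlap the other calls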
ROMK mod: ROMK potassium channel modulators, primary screen, cell-based, thallium flux, MLSMR library; hit rate 2% among 130,000; AID 1918, 2009; ATP-sensitive inward rectifier potassium channel 1 (Homo sapiens), P48048; Tet-inducible ROMK, thallium flux fluorescence; actives lie on both sides; B-score at 10 µM;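 active = signal ratio slope over the read window, or its plate-corrected B-score, at least 3 SD from the plate mean, either direction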;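 note: B-score of the F/F0 ratio slope over 7 to 12 s after thallium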
Target sequence (P48048 whole entry, looked up): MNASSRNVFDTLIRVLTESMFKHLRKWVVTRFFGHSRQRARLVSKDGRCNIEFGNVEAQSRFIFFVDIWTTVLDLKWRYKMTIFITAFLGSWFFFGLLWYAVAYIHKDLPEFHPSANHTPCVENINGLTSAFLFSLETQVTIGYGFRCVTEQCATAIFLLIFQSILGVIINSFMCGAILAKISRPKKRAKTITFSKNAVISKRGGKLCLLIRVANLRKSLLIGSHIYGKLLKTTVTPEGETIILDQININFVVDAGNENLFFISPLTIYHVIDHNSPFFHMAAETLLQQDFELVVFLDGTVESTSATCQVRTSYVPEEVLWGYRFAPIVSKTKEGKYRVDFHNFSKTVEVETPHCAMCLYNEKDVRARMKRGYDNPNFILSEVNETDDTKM
Dynein cargo inh: inhibitors of GR-EGFP nuclear translocation, primary screen, dynein cargo transport inhibitor project, imaging, high-content, 3617.4 mouse cells; z-score, hits read low; hit rate 0.47% among 220,000; test concentration mostly 20 µM; stimulated with dexamethasone, 1 µM; hits give low values;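 active = plate z-score of nuclear minus cytoplasmic receptor signal below a set negative limit, without overly bright fluorescence or cell loss, cut at about -3.5 in these data, passing the limit was not always enough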;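 note: z-score of nuclear minus cytoplasmic ring GR-EGFP intensity difference per well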
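Buffer or medium: Induction medium lacking tetracycline, stripped serum | Also added: Dexamethasone agonist, 1.0 µM final, for 30 min | Timing: 48 h induction, 1 h compound, 30 min dex at 37 °C | Detection: Formaldehyde fixation, Hoechst nuclear stain, 10x automated fluorescence imaging | Measure: Nuclear versus cytoplasmic GR-EGFP signal, averaged per well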
Cl transport mod: KCC2 cotransporter modulators, thallium flux, primary screen, cell-based, HEK293 KCC2, FluoZin-2 fluorescence, MLSMR; Solute carrier family 12 member 5 (Homo sapiens), Q9H2X9; hit rate 2.2% among 190,000; KCC2 cells, thallium flux FluoZin-2 fluorescence; B-score of Tl+ flux slope (higher = more flux/activation; lower = inhibition) at 10 µM;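 active = thallium flux slope and its plate-corrected score both differing from the plate sample mean at a set confidence after two filtering rounds, in either direction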;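 note: slope of fluorescence scaled to starting intensity during 10 to 20 s after thallium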
KCC2 secondary: KCC2 modulators in sodium-free buffer, confirmation, cell-based, HEK293 KCC2, thallium flux, secondary assay | shares compounds with Cl transport mod | FluoZin2 fluorescence; hits give high values | normalised thallium flux (F/F0 slope) at 10 µM | hit rate 15% among 3,700;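 active = thallium flux slope above the same plate's solvent-only control mean plus 3 SD; inconclusive = the two replicate wells disagree; inactive = no significant difference from solvent-only control wells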
KCC2 bumet counter: thallium flux persisting under bumetanide in KCC2 cells, confirmation, counter-screen for KCC2 modulator project, cell-based, HEK293 KCC2, FluoZin2, secondary assay 3; hit rate 49% among 3,700; shares compounds with Cl transport mod; normalized thallium flux at 10 µM; AID 1714, 2009; HEK293-KCC2 + bumetanide/ouabain; hits give high values;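 active = thallium entry rate above the same plate's blocked-transporter control wells by more than 3 SD; inconclusive = the two repeat wells disagree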;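 note: raw slope of fluorescence over initial fluorescence between 10 and 20 s after thallium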
KCC2 secondary2: KCC2 modulators without ouabain present, confirmation, cell-based, HEK293 KCC2, thallium flux, FluoZin2, secondary assay 2. shares compounds with Cl transport mod. thallium flux FluoZin2 fluorescence; actives lie on both sides; F/F0 rise rate, 10–20 s post-thallium. normalized thallium flux at 10 µM. hit rate 23% among 3,700. AID 1715, 2009;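 active = thallium flux slope more than 3 SD above or below the plate's solvent-only control mean, mostly below; inconclusive = the two repeat wells disagreed; inactive = no significant shift from solvent-only controls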
HEK293 Tl flux: thallium flux modulation in parental HEK cells, confirmation, counter-screen for KCC2 modulator project, cell-based, counterscreen 1; HEK293 parental cells, thallium flux FluoZin2, ouabain; baseline-ratio fluorescence slope, 10–20 s after thallium; shares compounds with Cl transport mod; thallium flux rate (normalised fluorescence) at 10 µM; AID 1716, 2009; hit rate 46% among 3,700;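 active = thallium flux rate significantly above the same plate's solvent-only control wells, beyond their mean plus 3 SD; inconclusive = the two replicate wells gave conflicting results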
KCC2 retest ouab: KCC2 inhibitors and activators, ouabain retest, confirmation, HEK-KCC2 cells | shares compounds with Cl transport mod | HEK293-KCC2, thallium flux FluoZin2 fluorescence; bidirectional: low = inhibitor, high = activator | raw Tl+ flux slope (below DMSO = inhibition, above = activation) at 10 µM | hit rate 48% among 3,700 | AID 1717, 2009;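 active = thallium flux slope beyond 3 SD from same-plate DMSO control mean in most replicates, usually higher, sometimes lower; inconclusive = repeat tests gave conflicting results; inactive = no significant difference from controls in most replicates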;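 note: slope of initial-normalized fluorescence between seconds 10 and 20 after thallium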
HEK counter2: native HEK Tl+ uptake effects, second counter-screen – HEK cells, counterscreen 2, counter-screen for KCC2 modulator project, confirmation. thallium flux slope at 10 µM. hit rate 33% among 3,700. AID 1718, 2009. shares compounds with Cl transport mod. HEK293 parental, thallium flux FluoZin-2 fluorescence slope;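 active = thallium flux slope above the same plate's solvent-control mean plus 3 SD in both duplicate wells; inconclusive = duplicate wells that disagreed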;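 note: run without ouabain in cells lacking the KCC2 cotransporter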
Of the large screens only hits and unclear results are named; the others gave an inactive call (follow-up assays come after a bar, where shown).

COCCNC(=O)/C(C#N)=C/c1cc(Br)c(O)c(OC)c1	none
COc1ccc(C2C(C(=O)N3CCCCC3)CC(=O)N2c2ccc(OC)cc2)cc1 (stereo unspecified)	none (no result: ROMK mod)
COC(=O)c1c(NS(=O)(=O)c2ccc3ccccc3c2)sc2c1CCCC2	Cl transport mod 26.9 | KCC2 secondary inactive | KCC2 bumet counter 0.0645 | KCC2 secondary2 0.0585 | HEK293 Tl flux 0.0571 | KCC2 retest ouab 0.0571 | HEK counter2 0.0389
Cc1ccccc1C1C2=C(Nc3[nH]n(-c4ccccc4)c(=O)c31)c1ccccc1C2=O (stereo unspecified)	none (no result: ROMK mod)
COc1ccc2[nH]c(=O)c(CN(Cc3nnnn3Cc3ccco3)C3CCCCC3)cc2c1	none (no result: Cl transport mod)
CC(C)(C)NC(=S)NNC(=O)c1cccc(Br)c1	none
COC(=O)c1cc(OC)c(OC)cc1NC(=S)N1CCCCC1	Cl transport mod -3.87 (no result: ROMK mod) | KCC2 secondary inactive | KCC2 bumet counter inactive | KCC2 secondary2 inactive | HEK293 Tl flux inactive | KCC2 retest ouab inactive | HEK counter2 inactive
O=c1[nH]c(SCc2cccc(Cl)c2)nc2[nH]ncc12	none
COc1ccc(-n2cnnc2SCC(=O)Nc2cc(S(=O)(=O)N3CCCCC3)ccc2C)cc1	Cl transport mod -4.43 (no result: ROMK mod) | KCC2 secondary inactive | KCC2 bumet counter inactive | KCC2 secondary2 0.0261 | HEK293 Tl flux inactive | KCC2 retest ouab 0.0137 | HEK counter2 inactive
O=C(Nc1nc(-c2cccs2)cs1)c1ccc(Cl)s1	Cl transport mod 3.1 (no result: ROMK mod) | KCC2 secondary inactive | KCC2 bumet counter 0.015 | KCC2 secondary2 inactive | HEK293 Tl flux 0.0086 | KCC2 retest ouab inactive | HEK counter2 inactive
Nc1ccc(N2CCN(c3ccc(F)cc3)CC2)cc1	none
Oc1ccccc1/C=N/NC(=S)NC1CC2CC1C1C=CCC21 (stereo unspecified)	Cl transport mod 15.5 (no result: DTT redox prof, Autophagy mod, ROMK mod) | KCC2 secondary inactive | KCC2 bumet counter 0.014 | KCC2 secondary2 inactive | HEK293 Tl flux 0.0131 | KCC2 retest ouab 0.0316 | HEK counter2 inconclusive
CCOC(=O)c1nc(-c2ccccc2)sc1C(C)=O	none (no result: DTT redox prof, Autophagy mod, ROMK mod)
Cc1ccccc1C(=O)NC(=S)Nc1ccc(S(=O)(=O)N(C)c2ccccc2)cc1	none (no result: ROMK mod)
O=C(O)c1ccc(N2CCCCS2(=O)=O)cc1	none (no result: Cl transport mod) | KCC2 secondary inactive | KCC2 bumet counter inactive | KCC2 secondary2 0.0261 | HEK293 Tl flux inactive | KCC2 retest ouab inactive | HEK counter2 inactive
CCC(OC(=O)C1=Cc2ccccc2OC1)C(=O)NCc1ccco1 (stereo unspecified)	Cl transport mod -2.8 | KCC2 secondary inactive | KCC2 bumet counter inactive | KCC2 secondary2 inactive | HEK293 Tl flux inactive | KCC2 retest ouab inconclusive | HEK counter2 inactive
COc1ccc(/C=C2\NC(=O)C(C=NCc3ccccc3)=C2O)cc1	none (no result: ROMK mod)
Cc1ccc(CN(c2ccc(C(=O)Nc3ccc4c(c3)OCO4)cc2)S(C)(=O)=O)cc1	Cl transport mod 4.7 | KCC2 secondary inactive | KCC2 bumet counter inconclusive | KCC2 secondary2 inactive | HEK293 Tl flux inactive | KCC2 retest ouab inactive | HEK counter2 inactive
O=C(NC(=S)Nc1ccc2c(c1)OCO2)c1ccc(Cl)cc1	Cl transport mod 8.16 | KCC2 secondary inactive | KCC2 bumet counter 0.0118 | KCC2 secondary2 inactive | HEK293 Tl flux inconclusive | KCC2 retest ouab 0.0259 | HEK counter2 inactive
Cn1c(SCC(=O)N2CCOCC2)nc2sc3c(c2c1=O)CCCC3	none
Cc1onc(-c2ccccc2)c1C(=O)NNC(=S)NC(=O)c1ccc2c(c1)OCO2	Cl transport mod 16 (no result: DTT redox prof, Autophagy mod, ROMK mod) | KCC2 secondary 0.014 | KCC2 bumet counter 0.034 | KCC2 secondary2 inactive | HEK293 Tl flux inconclusive | KCC2 retest ouab 0.03 | HEK counter2 inconclusive
COCCNC(=S)N1CCC(Cc2ccccc2)CC1	Cl transport mod -4.2 | KCC2 secondary inactive | KCC2 bumet counter inactive | KCC2 secondary2 inactive | HEK293 Tl flux inactive | KCC2 retest ouab 0.015 | HEK counter2 inactive
CC/C(=N/Nc1ccccc1)c1cnnc(-c2ccccc2)n1	Autophagy mod active, Cl transport mod 2.7 | KCC2 secondary inactive | KCC2 bumet counter inactive | KCC2 secondary2 inactive | HEK293 Tl flux inactive | KCC2 retest ouab inactive | HEK counter2 inactive
O=c1oc2ccccc2c(Nc2cccc3cccnc23)c1[N+](=O)[O-]	none
O=C(Cn1c(-c2ccccc2)noc1=O)N1CCC(Cc2ccccc2)CC1	Cl transport mod -5.2 | KCC2 secondary inactive | KCC2 bumet counter inactive | KCC2 secondary2 0.028 | HEK293 Tl flux inactive | KCC2 retest ouab 0.015 | HEK counter2 inactive
Cc1cc(C)n2ncc(/C(N)=N/OC(=O)Nc3ccc(Cl)cc3)c2n1	none (no result: DTT redox prof, Autophagy mod, ROMK mod)
